An excerpt weighted towards active compounds, which were near 4.1% of everything screened.
ATG4B inh = ATG4B (human) cysteine protease inhibition; Q9Y4P1; ATG4B cleavage of LC3-PLA2, NBD-HPC fluorescence, 1 h; inhibition, % at 8.33 µM; actives 0.51% (n = 340,000); AID 504462; in the data active = inhibition above about 40%
Target sequence (Q9Y4P1 whole entry, looked up): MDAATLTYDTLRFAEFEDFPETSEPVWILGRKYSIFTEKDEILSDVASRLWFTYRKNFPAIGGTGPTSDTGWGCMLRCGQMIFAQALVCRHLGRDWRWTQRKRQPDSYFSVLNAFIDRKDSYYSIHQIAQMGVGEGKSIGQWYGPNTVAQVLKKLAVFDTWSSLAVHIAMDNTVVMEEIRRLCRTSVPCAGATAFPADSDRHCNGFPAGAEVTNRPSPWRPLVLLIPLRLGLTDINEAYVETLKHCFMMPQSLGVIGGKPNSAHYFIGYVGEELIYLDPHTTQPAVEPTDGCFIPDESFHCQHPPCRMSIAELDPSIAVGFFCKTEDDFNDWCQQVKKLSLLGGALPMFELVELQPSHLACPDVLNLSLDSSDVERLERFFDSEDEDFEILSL
SMARCA2 activ = SMARCA2 function activation, primary screen. MG213 cells, MMTV-luciferase reporter, dexamethasone, overnight. activation, % at 9.1 µM. actives 1% (n = 370,000). AID 652017; in the data active = activation above about 7.8%
MPTP inh = blocks calcium-induced mitochondrial swelling | isolated mouse mitochondria, Ca2+ swelling absorbance, 30 min | inhibition, % at 10 µM | actives 1.4% (n = 360,000);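 active = inhibition of 50% or more, scaled per plate between neutral and stimulator controls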
MC4R antag cAMP = human MC4R antagonism in cAMP assay; P32245; MC4R-expressing cells, MTII-stimulated cAMP, LANCE TR-FRET; inhibition, % at 6.5 µM; actives 0.48% (n = 360,000); AID 540295;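 active = inhibition above its plate's cutoff, the mean of tested wells on that plate plus 3 SD, cut at about 29% in these data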
Target sequence (P32245 whole entry, looked up): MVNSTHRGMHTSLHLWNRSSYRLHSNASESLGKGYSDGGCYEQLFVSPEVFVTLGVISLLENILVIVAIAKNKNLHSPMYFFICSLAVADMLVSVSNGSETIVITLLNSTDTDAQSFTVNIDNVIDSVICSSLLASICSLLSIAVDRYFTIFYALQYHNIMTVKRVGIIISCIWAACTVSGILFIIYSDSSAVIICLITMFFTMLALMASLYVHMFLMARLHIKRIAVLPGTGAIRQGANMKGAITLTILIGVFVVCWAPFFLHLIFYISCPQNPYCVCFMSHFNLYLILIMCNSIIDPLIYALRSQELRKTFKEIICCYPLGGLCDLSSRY
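system = U2OS cells with stable human MC4R expression | also added = Melanotan II challenge after compound preincubation | dosing = one concentration, 6.5 µM nominal | incubation = compound 30 min, challenge 1 h, detection 1 h | measured by = TR-FRET with Eu-cAMP and labeled anti-cAMP, 671 nm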
MC4R barr agon = activates human MC4R beta-arrestin recruitment; P32245; U2OS MC4R beta-arrestin complementation, luminescence; percent of melanotan II response, DMSO zero; activation, % at 8.9 µM; actives 0.98% (n = 360,000); AID 540308;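 active = activation above a per-plate cutoff, the mean activation of sample wells on that plate plus 3 SD, cut at about 8% in these data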
SMARCA2 conf = confirmation of SMARCA2 (BRM) function activators; shares compounds with SMARCA2 activ; MG213 cells, MMTV-luciferase with dexamethasone, luminescence, overnight; MG213 cells expressing E1A, Rb sequestered; DMSO wells 0%, reference activator 100%; activation, % at 9.1 µM; actives 30% (n = 3,500); AID 652260;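 active = activation above its plate's cutoff, the mean activation of tested wells plus 3 SD, cut at about 7.9% in these data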
VP16 Luc act = GAL4-VP16 reporter activation counter-screen | shares compounds with SMARCA2 activ | HEK293 GAL4-VP16 pG5luc reporter, luciferase luminescence; scaled: DMSO wells 0%, SAHA wells 100% | activation, % at 9.1 µM | actives 41% (n = 3,500) | AID 686939;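 active = activation above the solvent-only control well mean plus 3 SD, averaged across control plates, cut at about 5.2% in these data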
Each line names hits and unclear results; the compound was inactive in the other large screens (follow-up assays come after a bar, where shown); ! = repeats disagree.

CN1Cc2nnn(CC3CCCCC3)c2-c2ccccc2S1(=O)=O	SMARCA2 activ 8.2 (no result: ATG4B inh, MPTP inh, MC4R antag cAMP, MC4R barr agon) | SMARCA2 conf inactive | VP16 Luc act inactive
CCN(CC)C(=O)CSc1nnc(-c2ccccn2)n1C	none (no result: ATG4B inh, MPTP inh, MC4R antag cAMP, MC4R barr agon)
CC1CCN(c2ccc3c(c2)S(=O)(=O)c2cccc(C(=O)O)c2C3=O)CC1	none
O=C(CN1CCOCC1)Nc1ccc(Oc2ccccc2)cc1	none
O=C(Nc1ccccc1)Nc1ccc2ncoc2c1	SMARCA2 activ 13 | SMARCA2 conf inactive | VP16 Luc act 7.3
COC(=O)c1cc2c(c3c4cc(OC)ccc4n(S(C)(=O)=O)c13)C(=O)N(C)C2	none (no result: ATG4B inh, MPTP inh, MC4R antag cAMP, MC4R barr agon)
O=C(CCl)Nc1ccc(C(=O)NCC2COc3ccccc3O2)cc1 (stereo unspecified)	none (no result: ATG4B inh, MPTP inh, MC4R antag cAMP, MC4R barr agon)
Cc1ccc(-n2nc3c(c2NC(=O)c2cccs2)CS(=O)(=O)C3)cc1	SMARCA2 activ 14 | SMARCA2 conf inactive | VP16 Luc act inactive
COc1cccc(CNC(=O)COC(=O)c2nc(Cl)c(Cl)c(Cl)c2Cl)c1	SMARCA2 activ 17 | SMARCA2 conf 26 | VP16 Luc act inactive
COC1=C[C@H](C(=O)NCc2ccccn2)[C@H](C)[C@@H](c2ccccc2)CC1=O	none (no result: ATG4B inh, MPTP inh, MC4R antag cAMP, MC4R barr agon)
Cn1cc(/C=C2\SC(=O)N(c3ccc(O)cc3)C2=O)c2ccccc21	none
NNC(=O)c1ccc(Cn2cc(Br)cn2)o1	SMARCA2 activ 8.1 | SMARCA2 conf inactive | VP16 Luc act inactive
CCc1ccc(CNCC(=O)N2CCC3(CC2)OCCO3)s1	none (no result: ATG4B inh, MPTP inh, MC4R antag cAMP, MC4R barr agon)
CCOC(=O)C1(CCc2ccccc2)CCN(Cc2ccc(OC)cc2)CC1	none
Cc1ccc(C)n1NC(=O)c1ccccc1[N+](=O)[O-]	none
COc1ccccc1CNC(=O)c1ccccc1NC(=O)C1=C(C)OCCS1	SMARCA2 activ 8.1 | SMARCA2 conf inactive | VP16 Luc act inactive
COc1ccc2c(c1)oc(=O)c1cc(OC)ccc12	SMARCA2 activ 9.1 | SMARCA2 conf 20 | VP16 Luc act 6.5
O=C(CCn1nnc(-c2cccs2)n1)NCc1ccco1	none (no result: ATG4B inh, MPTP inh, MC4R antag cAMP, MC4R barr agon)
COc1ccc(-c2nn3c(C4CCCCC4)nnc3s2)cc1OC	SMARCA2 activ 12.3 | SMARCA2 conf inactive | VP16 Luc act inactive
COc1ccc(COC(=O)c2nc3nc(C)cc(C)n3n2)cc1F	SMARCA2 activ 8.2 | SMARCA2 conf inactive | VP16 Luc act inactive
O=C1c2ccccc2/C(=C\c2ccc(Br)nc2)N1c1ccccc1	none (no result: ATG4B inh, MPTP inh, MC4R antag cAMP, MC4R barr agon)
O=C(N/N=C/C(Br)=C/c1ccccc1)c1ccccc1F	SMARCA2 activ 13 | SMARCA2 conf 11 | VP16 Luc act 12
Cc1ccc(OCC(=O)NCCO)cc1C	SMARCA2 activ 10 | SMARCA2 conf inactive | VP16 Luc act inactive
Cc1cc(N2CCN(CC(C)(C)O)C[C@H]2C)ccc1N1CCN(CC(C)(C)O)[C@H](C)C1	none (no result: ATG4B inh, MPTP inh, MC4R antag cAMP, MC4R barr agon)
NC1=NC(=O)/C(=C/C=C/c2cccs2)S1	SMARCA2 activ 16 | SMARCA2 conf 8.6 | VP16 Luc act 5.8
CCC(C)(C(=O)NC1CCCCC1)N(Cc1ccco1)C(=O)CC1NC(=O)NC1=O (stereo unspecified)	SMARCA2 activ 8.4 | SMARCA2 conf inactive | VP16 Luc act inactive
Cn1ncc2c(N3CCN(c4ccccc4F)CC3)ncnc21	none
COc1ccc(-c2csc(NCc3ccco3)n2)cc1	SMARCA2 activ 9.2 | SMARCA2 conf 9.5 | VP16 Luc act 12.8
COc1ccc(C2=Nn3c(nnc3-c3ccccc3F)SC2)cc1OC1CCCC1	SMARCA2 activ 16.9 | SMARCA2 conf 30.5 | VP16 Luc act 20.5
COc1ccc(C(c2nnnn2C(C)(C)C)N2CCN(c3nc4ccccc4s3)CC2)cc1 (stereo unspecified)	SMARCA2 activ 9.2 | SMARCA2 conf inactive | VP16 Luc act inactive
Nc1ccc2c(c1)C(=O)c1cc(N)c(Cl)cc1-2	SMARCA2 activ 11 | SMARCA2 conf 11 | VP16 Luc act inactive
CCN1CCN(CCOc2cccc(Oc3ccccc3)c2)CC1	SMARCA2 activ 8.0 | SMARCA2 conf inactive | VP16 Luc act inactive
CC(C)COC(=O)NCCCOC(=O)Nc1ccccc1	none
COc1ccc(-c2nc(-c3ccc(NC(=O)c4ccncc4)cc3)no2)cc1OC	none (no result: SMARCA2 activ)
Clc1ccc(-c2ccc(-c3nn4c(-c5ccco5)nnc4s3)o2)cc1	none
COC(=O)C1CN(Cc2ccc(Cl)cc2)CCS(=O)(=O)N1Cc1cn(Cc2ccccc2)nn1 (stereo unspecified)	none (no result: ATG4B inh, MPTP inh, MC4R antag cAMP, MC4R barr agon)
Cc1ccc(C)c(CSC2=NN3CCCC(=O)N=C3S2)c1	SMARCA2 activ 8.5 | SMARCA2 conf inactive | VP16 Luc act inactive
C#CCN1CC(N(C)CCOC(=O)c2occ3ccccc23)CS1(=O)=O (stereo unspecified)	none (no result: ATG4B inh, MPTP inh, MC4R antag cAMP, MC4R barr agon)
CC(=O)c1cccc(NC(=O)C2C3C=CC(C3)C2C(=O)O)c1 (stereo unspecified)	none
CCCOC(=O)CC1C(=O)NCCN1Cc1ccccc1C (stereo unspecified)	SMARCA2 activ 9.5 | SMARCA2 conf inactive | VP16 Luc act inactive
COc1ccc(CNc2nc3ccccc3n2C)c(OC)c1	SMARCA2 activ 8.0 | SMARCA2 conf 10 | VP16 Luc act 10
CCCOc1nccc2c1n(C)c(=O)n2C	none (no result: ATG4B inh, MPTP inh, MC4R antag cAMP, MC4R barr agon)
COc1ccc2cc(-c3ccccc3)c(=O)oc2c1	SMARCA2 activ 9.7 | SMARCA2 conf inactive | VP16 Luc act 9.2
COc1ccc(C2=Nc3ccccc3N(C(=O)c3ccncc3)C2C(=O)NC(C)C)cc1 (stereo unspecified)	SMARCA2 activ 9.7 (no result: ATG4B inh, MC4R antag cAMP, MC4R barr agon) | SMARCA2 conf inactive | VP16 Luc act inactive
CSc1ccc(-c2cc(=O)c3ccccc3o2)cc1	SMARCA2 activ 12 | SMARCA2 conf inactive | VP16 Luc act 12
O=C(O)c1ccccc1N/N=C\c1ccnc2ccccc12	SMARCA2 activ 8.0 | SMARCA2 conf inactive | VP16 Luc act inactive
COc1ccc(CCNC(=O)c2ccc3nc(N4CCCCC4)sc3c2)cc1OC	SMARCA2 activ 10 | SMARCA2 conf inactive | VP16 Luc act 8.5
CCOC(=O)c1cc(-c2ccc(C#N)cc2)nc2c1c(C)nn2CCC#N	none
COC(=O)C1CN(Cc2cn(Cc3ccc(F)cc3)nn2)CCS(=O)(=O)N1Cc1ccc(OC)cc1 (stereo unspecified)	none (no result: ATG4B inh, MPTP inh, MC4R antag cAMP, MC4R barr agon)
COC(=O)c1ccc2c(c1)C(=O)/C(=C/c1ccc(C)cc1)O2	none
O=C(OCc1cn(Cc2ccc(C(F)(F)F)cc2)nn1)N1CCCC1	none (no result: ATG4B inh, MPTP inh, MC4R antag cAMP, MC4R barr agon)

Screening results as filed in PubChem.
